Several values for one entry are separate records, joined by “and”; a condition that tells them apart may be missing. Identical values can stand only once.
System: HEK-293T
Assay: Multiplex assay against HEK293T
Format: toxicity, cell-based
Details: human
In short: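 Tubulin, mitochondrial-mass and membrane-permeability phenotypes are per cents of healthy-nucleus cells. Cells were gated by CellPathfinder machine learning into Hoechst high-intensity objects or normal cells, normal cells into healthy, pyknosed or fragmented nuclei, and pyknosed cells into mitotic or apoptotic. Before that, live cells stained at seeding with Hoechst33342, BioTracker Green Microtubule Cytoskeleton Dye, MitoTracker Red and Annexin V Alexa Fluor 680 were imaged on a CQ1 microscope at 37°C and 5% CO2 after compound addition.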

[1] = 12 h, 1 µM, compound concentration 1 uM
[2] = 12 h, 10 µM, compound concentration 10 uM
[3] = 24 h, 1 µM, compound concentration 1 uM
[4] = 24 h, 10 µM, compound concentration 10 uM
[5] = 48 h, 1 µM, compound concentration 1 uM
[6] = 48 h, 10 µM, compound concentration 10 uM

Structure (SMILES): CCCCCCNC(=O)Nc1ccc(S(=O)(=O)Nc2ccc(CCNC[C@H](O)COc3ccc(O)cc3)cc2)cc1 [L-755507]
- Population Apoptotic (%) [1]: 35% and 31%
- Population Fragmented Nuclei (%) [1]: 8% and 6%
- Population Healthy Nuclei (%) [1]: 84% and 83%
- Population Hoechst High Intensity Objects (%) [1]: 7%
- Population Membrane Permeable-Phenotype (%) [1]: 0%
- Population Mitochondria Different-Phenotype (%) [1]: 39% and 64%
- Population Mitotic Cells (%) [1]: 64% and 68%
- Population Normal (%) [1]: 92%
- Population Pyknosed Nuclei (%) [1]: 7% and 10%
- Population Tubulin-Different-Phenotype (%) [1]: 28% and 32%
- Total Cell Count [1]: 494 and 403
- Population Apoptotic (%) [2]: 58% and 71%
- Population Fragmented Nuclei (%) [2]: 10% and 8%
- Population Healthy Nuclei (%) [2]: 74% and 79%
- Population Hoechst High Intensity Objects (%) [2]: 17% and 7%
- Population Membrane Permeable-Phenotype (%) [2]: 0%
- Population Mitochondria Different-Phenotype (%) [2]: 69% and 87%
- Population Mitotic Cells (%) [2]: 41% and 28%
- Population Normal (%) [2]: 82% and 92%
- Population Pyknosed Nuclei (%) [2]: 14% and 11%
- Population Tubulin-Different-Phenotype (%) [2]: 68% and 61%
- Total Cell Count [2]: 384 and 341
- Population Apoptotic (%) [3]: 19% and 30%
- Population Fragmented Nuclei (%) [3]: 9% and 11%
- Population Healthy Nuclei (%) [3]: 80%
- Population Hoechst High Intensity Objects (%) [3]: 5% and 4%
- Population Membrane Permeable-Phenotype (%) [3]: 0%
- Population Mitochondria Different-Phenotype (%) [3]: 20% and 42%
- Population Mitotic Cells (%) [3]: 80% and 70%
- Population Normal (%) [3]: 94% and 95%
- Population Pyknosed Nuclei (%) [3]: 9% and 7%
- Population Tubulin-Different-Phenotype (%) [3]: 20% and 22%
- Total Cell Count [3]: 634 and 547
- Population Apoptotic (%) [4]: 26% and 48%
- Population Fragmented Nuclei (%) [4]: 8% and 7%
- Population Healthy Nuclei (%) [4]: 80% and 83%
- Population Hoechst High Intensity Objects (%) [4]: 14% and 9%
- Population Membrane Permeable-Phenotype (%) [4]: 0%
- Population Mitochondria Different-Phenotype (%) [4]: 59% and 68%
- Population Mitotic Cells (%) [4]: 73% and 51%
- Population Normal (%) [4]: 85% and 90%
- Population Pyknosed Nuclei (%) [4]: 11% and 9%
- Population Tubulin-Different-Phenotype (%) [4]: 42% and 51%
- Total Cell Count [4]: 461 and 402
- Population Apoptotic (%) [5]: 10% and 15%
- Population Fragmented Nuclei (%) [5]: 12% and 13%
- Population Healthy Nuclei (%) [5]: 81% and 80%
- Population Hoechst High Intensity Objects (%) [5]: 3% and 5%
- Population Membrane Permeable-Phenotype (%) [5]: 2%
- Population Mitochondria Different-Phenotype (%) [5]: 16% and 24%
- Population Mitotic Cells (%) [5]: 89% and 84%
- Population Normal (%) [5]: 96% and 94%
- Population Pyknosed Nuclei (%) [5]: 6%
- Population Tubulin-Different-Phenotype (%) [5]: 15% and 20%
- Total Cell Count [5]: 1052 and 775
- Population Apoptotic (%) [6]: 46% and 65%
- Population Fragmented Nuclei (%) [6]: 15% and 13%
- Population Healthy Nuclei (%) [6]: 75% and 80%
- Population Hoechst High Intensity Objects (%) [6]: 11% and 8%
- Population Membrane Permeable-Phenotype (%) [6]: 1% and 0%
- Population Mitochondria Different-Phenotype (%) [6]: 36% and 47%
- Population Mitotic Cells (%) [6]: 53% and 34%
- Population Normal (%) [6]: 88% and 91%
- Population Pyknosed Nuclei (%) [6]: 9% and 5%
- Population Tubulin-Different-Phenotype (%) [6]: 32% and 39%
- Total Cell Count [6]: 598 and 596

Structure (SMILES): CN1CCN2c3ncccc3Cc3ccccc3C2C1 (configuration not stated) [MIRTAZAPINE]
- Population Apoptotic (%) [1]: 58% and 51%
- Population Fragmented Nuclei (%) [1]: 4% and 3%
- Population Healthy Nuclei (%) [1]: 88% and 79%
- Population Hoechst High Intensity Objects (%) [1]: 5% and 7%
- Population Membrane Permeable-Phenotype (%) [1]: 0%
- Population Mitochondria Different-Phenotype (%) [1]: 41% and 68%
- Population Mitotic Cells (%) [1]: 41% and 48%
- Population Normal (%) [1]: 94% and 92%
- Population Pyknosed Nuclei (%) [1]: 7% and 17%
- Population Tubulin-Different-Phenotype (%) [1]: 22% and 21%
- Total Cell Count [1]: 402 and 329
- Population Apoptotic (%) [2]: 45% and 47%
- Population Fragmented Nuclei (%) [2]: 9% and 5%
- Population Healthy Nuclei (%) [2]: 75% and 79%
- Population Hoechst High Intensity Objects (%) [2]: 6%
- Population Membrane Permeable-Phenotype (%) [2]: 0% and 1%
- Population Mitochondria Different-Phenotype (%) [2]: 49% and 64%
- Population Mitotic Cells (%) [2]: 54% and 52%
- Population Normal (%) [2]: 93%
- Population Pyknosed Nuclei (%) [2]: 15%
- Population Tubulin-Different-Phenotype (%) [2]: 43% and 36%
- Total Cell Count [2]: 228 and 240
- Population Apoptotic (%) [3]: 33% and 42%
- Population Fragmented Nuclei (%) [3]: 9% and 6%
- Population Healthy Nuclei (%) [3]: 80% and 79%
- Population Hoechst High Intensity Objects (%) [3]: 3% and 6%
- Population Membrane Permeable-Phenotype (%) [3]: 0%
- Population Mitochondria Different-Phenotype (%) [3]: 35% and 47%
- Population Mitotic Cells (%) [3]: 66% and 57%
- Population Normal (%) [3]: 97% and 93%
- Population Pyknosed Nuclei (%) [3]: 10% and 14%
- Population Tubulin-Different-Phenotype (%) [3]: 18% and 17%
- Total Cell Count [3]: 601 and 373
- Population Apoptotic (%) [4]: 44% and 32%
- Population Fragmented Nuclei (%) [4]: 9% and 5%
- Population Healthy Nuclei (%) [4]: 78% and 80%
- Population Hoechst High Intensity Objects (%) [4]: 3% and 5%
- Population Membrane Permeable-Phenotype (%) [4]: 0%
- Population Mitochondria Different-Phenotype (%) [4]: 40% and 44%
- Population Mitotic Cells (%) [4]: 55% and 67%
- Population Normal (%) [4]: 96% and 94%
- Population Pyknosed Nuclei (%) [4]: 12% and 13%
- Population Tubulin-Different-Phenotype (%) [4]: 28% and 18%
- Total Cell Count [4]: 274 and 314
- Population Apoptotic (%) [5]: 23% and 44%
- Population Fragmented Nuclei (%) [5]: 11% and 13%
- Population Healthy Nuclei (%) [5]: 82% and 80%
- Population Hoechst High Intensity Objects (%) [5]: 2% and 3%
- Population Membrane Permeable-Phenotype (%) [5]: 1% and 0%
- Population Mitochondria Different-Phenotype (%) [5]: 19% and 21%
- Population Mitotic Cells (%) [5]: 76% and 55%
- Population Normal (%) [5]: 97% and 96%
- Population Pyknosed Nuclei (%) [5]: 6%
- Population Tubulin-Different-Phenotype (%) [5]: 13% and 9%
- Total Cell Count [5]: 885 and 562
- Population Apoptotic (%) [6]: 31% and 30%
- Population Fragmented Nuclei (%) [6]: 14% and 11%
- Population Healthy Nuclei (%) [6]: 74% and 81%
- Population Hoechst High Intensity Objects (%) [6]: 2% and 3%
- Population Membrane Permeable-Phenotype (%) [6]: 0%
- Population Mitochondria Different-Phenotype (%) [6]: 36% and 30%
- Population Mitotic Cells (%) [6]: 68% and 69%
- Population Normal (%) [6]: 97% and 96%
- Population Pyknosed Nuclei (%) [6]: 10% and 7%
- Population Tubulin-Different-Phenotype (%) [6]: 20% and 12%
- Total Cell Count [6]: 390 and 521

Reference: ChEMBL document CHEMBL5724801, “EUbOPEN Chemogenomics Library - Multiplex” (2024)
